Screens (PubChem)
CHRM4 agonist = agonists of human muscarinic M4 receptor (CHRM4); P08173; CHO-K1 hM4/Gqi5, Fluo-8 calcium fluorescence; vehicle 0%, full acetylcholine response 100%; activation, % at 3 µM; actives 0.14% (n = 360,000); AID 624127;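 active = activation above the run mean over all test wells plus 3 SD, cut at about 32% in these data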;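 note: peak over basal fluorescence ratio per well then scaled between controls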
M5 ag = agonists of human muscarinic M5 receptor (CHRM5); actives 0.19% (n = 360,000); AID 624037; activation, % at 3 µM; CHO-K1 hM5 cells, Fluo-8 calcium fluorescence; 0% DMSO wells, 100% maximal acetylcholine response;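 active = activation above the run's mean over test compounds plus 3 SD, cut at about 23% in these data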;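 note: signal is peak over basal fluorescence ratio across the kinetic read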
Target sequence (P08912 whole entry, looked up): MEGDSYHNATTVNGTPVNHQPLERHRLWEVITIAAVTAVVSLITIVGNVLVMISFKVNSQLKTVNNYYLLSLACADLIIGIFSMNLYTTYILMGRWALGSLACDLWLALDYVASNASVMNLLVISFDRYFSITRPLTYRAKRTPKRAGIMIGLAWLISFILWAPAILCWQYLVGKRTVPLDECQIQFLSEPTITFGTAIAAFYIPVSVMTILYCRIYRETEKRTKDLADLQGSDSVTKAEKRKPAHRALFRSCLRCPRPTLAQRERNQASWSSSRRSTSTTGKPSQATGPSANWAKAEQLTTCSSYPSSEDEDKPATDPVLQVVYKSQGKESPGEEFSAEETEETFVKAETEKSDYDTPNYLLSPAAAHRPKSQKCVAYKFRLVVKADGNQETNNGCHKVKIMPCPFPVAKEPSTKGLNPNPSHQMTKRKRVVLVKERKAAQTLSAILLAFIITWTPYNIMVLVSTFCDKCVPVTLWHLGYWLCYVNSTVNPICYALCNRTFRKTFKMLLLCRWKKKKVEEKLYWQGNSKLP
CHRM4 PAM = potentiates acetylcholine response at human M4 receptor; CHO-K1 hM4/Gqi5, Fluo-8 calcium fluorescence, ACh EC20; 0% = ACh EC20, 100% = maximal ACh; activation, % at 3 µM; P08173; AID 624126; actives 0.4% (n = 360,000);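 active = activation above its plate's cutoff, the mean activation of sample wells plus 3 SD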
CHRM5 PAM = CHRM5 positive allosteric modulation | AID 624038 | P08912 | activation, % at 3 µM | actives 0.3% (n = 360,000) | CHO-K1 hM5, Fluo-8 calcium, ACh EC20 PAM; 0% = ACh EC20, 100% = ACh EC100;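 active = activation above the run cutoff, the mean activation of all test compounds plus 3 SD, cut at about 18% in these data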
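System – CHO-K1 hM5 cells · Compound – 3 µM, single dose · Incubation – compound preincubation 140 s before EC20 acetylcholine addition · Technique – Fluo-8 calcium fluorescence · Measure – Max/basal fluorescence ratio as % of EC20–EC100 ACh window · Benchmarks – low control EC20 acetylcholine (0%), high control EC100 acetylcholine (100%) · Replication – singlicate, one well per test compound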
M4 antag = CHRM4 antagonism in calcium assay. actives 0.73% (n = 360,000). P08173. inhibition, % at 3 µM. CHO-hM4 cells, ACh EC80, Fluo-8 calcium fluorescence;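 active = inhibition above its plate's cutoff, the mean inhibition of sample wells plus 3 SD, cut at about 27% in these data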
CHRM5 antagonist = antagonists of human muscarinic M5 receptor (CHRM5). AID 624040. actives 0.59% (n = 360,000). CHO-hM5 cells, Fluo-8 calcium fluorescence, ACh EC80. P08912. inhibition, % at 3 µM;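 active = inhibition above a per-plate cutoff, the mean of that plate's test compounds plus 3 SD, cut at about 27% in these data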
Of the large screens only hits and unclear results are named; the others gave an inactive call. Hits are enriched below; roughly 1.9% of the tested compounds scored in any of these assays.

COc1ccc(-n2nnnc2/C=C\Nc2ccc(C)cc2)cc1	none
CCOC(=O)C1(C)CCN1C(=O)/C=C/c1ccccc1 (stereo unspecified)	none
O=[N+]([O-])c1cnc(Sc2ccncn2)c([N+](=O)[O-])c1	none
COc1ccc(CN(C)Cc2c(O)ccc3cc(Br)ccc23)cc1OC	CHRM5 PAM 23
COc1ccc(C2=NOC3(CC(=O)N(c4ccc(F)cc4)C3=O)C2)cc1 (stereo unspecified)	CHRM4 PAM 35
CC(C)n1cc(/C(N)=N/O)c(=O)n(Cc2ccccc2)c1=O	CHRM4 PAM 13, CHRM5 PAM 39
CC(C)OC(=O)n1c(=S)oc2ccccc21	none
Cc1ccc(CSC2=NCCN2C(=O)c2ccc(S(=O)(=O)N(C)C)cc2)cc1	none
CC1CCN(C(=O)COC(=O)/C=C/c2ccco2)CC1	none
CCc1nc2c(OCc3ccc(C(F)(F)F)cc3)cccn2c1N(C)C(=O)c1ccco1	none
CCCn1c(N)c(C(=O)CSc2nnc3ccccn23)c(=O)n(C)c1=O	CHRM4 PAM 27.2
COc1ccc(NC(=O)c2c(Nc3ccccc3)sc(C(=O)c3ccc(F)cc3)c2N)cc1	CHRM5 antagonist 28.0
O=C(Nc1cccc(Br)c1)C1CCCC1	CHRM4 PAM 14
COc1ccc(CN2C(=NC(=O)C3CCCO3)SC3CS(=O)(=O)CC32)cc1 (stereo unspecified)	none
CCOC(=O)c1cnc2ccc(Br)cc2c1NCC(C)O (stereo unspecified)	none
Cc1cccc2c1N(CCCOc1ccc(C(C)(C)C)cc1)C(=O)C2=O	none
Cc1ccc(CNC(=O)c2cc(C)nn2-c2ccccc2)cc1	none
CC(C)CN(C(=O)COC(=O)CCCc1c[nH]c2ccccc12)c1c(N)n(Cc2ccccc2)c(=O)[nH]c1=O	CHRM5 antagonist 28.9
Cc1cc(NC(=O)c2cccc(S(=O)(=O)N3CCCCCC3)c2)no1	none
Cc1ccc(OCC(=O)OCC(=O)Nc2sccc2C(N)=O)cc1C	CHRM5 antagonist 32
CCc1ccccc1N(C(=O)c1ccco1)C(C(=O)NC1CCCC1)c1cccnc1 (stereo unspecified)	none
CN(C(=O)Cn1nc(C(=O)O)c2ccccc2c1=O)C1(C#N)CCCCC1	CHRM4 PAM 23.3
CC(=O)Nc1ccc(CN2CCCN(C)CC2)cc1	CHRM5 antagonist 30
Cc1ccccc1S(=O)(=O)Cc1ccc(C(=O)NC2CCCCCC2)o1	CHRM4 PAM 15
COc1cccc(C(C(=O)NC2CCCC2)N(Cc2ccc(C)cc2)C(=O)c2ccco2)c1OC (stereo unspecified)	CHRM5 PAM 28
Cc1cnc(C(=O)OCc2nc3ccccc3o2)cn1	none
NC(=O)c1ccsc1NC(=O)COC(=O)CSc1ccc(Cl)cc1	CHRM5 antagonist 32
CCOC(=O)CN(C(=O)CSc1nnc(CNc2ccc(F)cc2)o1)c1ccccc1	none
O=C(NCC(c1ccco1)N1CCCC1)c1cccc(NS(=O)(=O)c2ccccc2)c1 (stereo unspecified)	M4 antag 74
O=C(O)c1nn(CC(=O)N2CCCCCC2)c(=O)c2ccccc12	none
O=C(NCc1ccncc1)C(=O)N/N=C/c1ccc(OCc2ccccc2)cc1	none
CC(C)C(=O)Nc1ccc(C(=O)Nc2ccc(S(=O)(=O)N3CCOCC3)cc2)cc1	none
Cc1nc(Sc2ccc(Br)cc2)c(C#N)c(C)c1[N+](=O)[O-]	none
O=c1[nH]c(C2CCN(S(=O)(=O)c3ccccc3)CC2)nc2c1nnn2Cc1ccc2c(c1)OCCO2	M4 antag 95.1
COc1cc(NC(=O)CCc2nnc3ccc(N4CCCCC4)nn23)cc(OC)c1OC	none
CCOC(=O)CC1(CCc2ccccc2)Oc2ccccc2N1S(=O)(=O)c1ccc(C)cc1 (stereo unspecified)	none
C1CCN(C2CCN(c3nc4nonc4nc3N3CCSCC3)CC2)C1	M4 antag 31
COc1ccccc1N(CC(=O)NC1CCCCC1)C(=O)CNC(=O)c1cccs1	none
CCN(C(=O)COC(=O)c1c(C)c(-c2ccccc2)nc2ccccc12)C1CCS(=O)(=O)C1 (stereo unspecified)	M5 ag 25.1
Cc1ccc(OCC(O)CN2C(=O)NC(C)(C)C2=O)c(C)c1 (stereo unspecified)	CHRM4 PAM 19.1
CCOC(=O)N1CCN(C(=O)CSCC(=O)Nc2nc(-c3ccc(OC)cc3)cs2)CC1	none
O=C(CN(Cc1ccccc1)C(=O)CCC(=O)Nc1ccccn1)NCc1ccc(F)cc1	none
CC(=O)c1c(O)cc(C)n(-c2ccc(F)cc2)c1=O	none
O=C(O)c1cccc(N2C(=O)CSC2c2c(F)cccc2Cl)c1 (stereo unspecified)	none
Cc1ccccc1OCC(=O)NCCCNC(=O)c1ccccn1	CHRM4 PAM 16.4
Cc1cc(C)c(S(=O)(=O)c2ccc(Cl)cc2)c(Cl)n1	none
O=C(NCc1cc(Cl)cc(Cl)c1)c1csc(COCCO)n1	none
CC(C)(C)c1ccc(CC(=O)N2CCC2(C)C(=O)NS(=O)(=O)c2ccc(Cl)s2)cc1 (stereo unspecified)	none
CN[C@H]1C[C@H]2c3[nH]c4ccc(-c5cccc(C)c5)cc4c3CCN2C[C@H]1[C@H](C)O	none
C=CCNC(=S)Nc1ccc(Cl)cc1	none
COc1cccc(NC(=O)Nc2ccc(C)c(Cl)c2)c1	CHRM5 antagonist 33.3
O=C(COC(=O)C12CC3CC(CC(O)(C3)C1)C2)Nc1cccc(Br)c1	none
CCCCCC[N+](C)(C)CCSSCC[N+](C)(C)CCCCCC	none
COc1ccc(C(=O)c2ccccc2)c(OCC(=O)N(C)C)c1	CHRM4 PAM 22.9
O=C1CCCCC(=O)N(c2ccccc2)c2ccccc21	CHRM5 PAM 18.2
O=C1C2CCCCN2C(=O)N1CCCCN1CCN(c2cccc(C(F)(F)F)c2)CC1 (stereo unspecified)	none
O=S1(=O)CC(O)C(Nc2ccccc2)C1 (stereo unspecified)	CHRM4 PAM 26.0, CHRM5 PAM 41.6
COc1ccccc1NS(=O)(=O)c1cccc(NC(=O)Nc2ccc(Cl)cc2)c1	M4 antag 45.9, CHRM5 antagonist 65.8
CSc1nsc(SC)c1C(=O)NC(=O)Nc1cccnc1	CHRM5 PAM 22
Cc1nc2sccn2c(=O)c1S(=O)(=O)Nc1ccc(N2CCN(S(C)(=O)=O)CC2)cc1	CHRM5 antagonist 34
Cc1[nH]c2ccccc2c1C1=CC(=O)C=CC1=O	M4 antag 45
C=CCc1cccc(/C=N/n2cnnc2)c1O	CHRM4 PAM 41
OCCC1CN(Cc2nc(-c3ccccc3)cs2)CCN1Cc1ccc(F)cc1 (stereo unspecified)	none
